# Screening results from PubChem.
# MrgX1 PAM: positive allosteric modulators of MrgX1, primary screen, HEK293 cells, Fluo-4 calcium flux; actives 0.63% (n = 310,000); B-score at 10 µM; FDSS; hits give high values;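 active means plate-corrected calcium response at least 3 library SD above typical, normal starting fluorescence, not activating the receptor alone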;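 further: compound read alongside a low EC10 to EC30 dose of BAM8-22 agonist; peak minus trough fluorescence over baseline measured at the second addition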
# Target sequence (Q96LB2 whole entry, looked up): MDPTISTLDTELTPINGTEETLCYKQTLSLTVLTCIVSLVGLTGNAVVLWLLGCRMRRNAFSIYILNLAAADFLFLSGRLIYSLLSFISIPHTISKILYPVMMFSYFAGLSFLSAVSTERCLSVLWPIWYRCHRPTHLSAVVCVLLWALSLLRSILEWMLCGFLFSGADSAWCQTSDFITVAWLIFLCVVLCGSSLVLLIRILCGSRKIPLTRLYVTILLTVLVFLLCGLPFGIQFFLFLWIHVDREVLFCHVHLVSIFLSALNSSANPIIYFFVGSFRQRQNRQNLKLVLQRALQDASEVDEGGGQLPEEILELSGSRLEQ
# RGS4 act: RGS4 potentiators or activators, primary screen, cell-based, HEK293 M3R inducible RGS4, calcium flux. carbachol calcium flux Fluo4; hits give low values. B-score at 10 µM. actives 0.92% (n = 310,000). AID 463111, 2010;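 active means B-score of the integrated calcium signal more than 4 SD below the library mean, with starting fluorescence not abnormally high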;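 further: negative B-score means reduced calcium response which marks RGS4 activation or potentiation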
#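 System: HEK293 FlpIn-TREx cells, stable M3R, doxycycline-inducible RGS4. Timing: overnight RGS4 induction, 30 min dye load 37 °C, 20 min compound RT. Also added: carbachol, ECmax concentration. Measured by: Fluo4 fluorescence kinetic imaging of calcium. Evaluation: integrated calcium ratio converted to B score.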
# MrgX1 antagonist: antagonists of human MrgX1 receptor, primary screen, HEK293 cells, Fluo-4 calcium flux. actives 1.3% (n = 310,000). BAM8-22 antagonism; hits give low values. Mas-related G-protein coupled receptor member X1 (Homo sapiens), Q96LB2. AID 588676, 2011. B-score at 10 µM;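 active means calcium-response B-score plate-corrected more than 3 library SD below zero, starting fluorescence within 5 deviations, no agonist response on first addition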;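 further: peak minus trough fluorescence over baseline after final BAM8-22 challenge near maximal dose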
# MrgX1 ag: agonists of human MrgX1 receptor, primary screen, HEK293 cells, Fluo-4 calcium flux; actives 0.44% (n = 310,000); Fluo-4 calcium fluorescence, agonist mode; hits give high values; AID 588627, 2011; B-score at 10 µM;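 active means calcium response B-score plate-corrected fluorescence ratio at least 3 library SD, with starting fluorescence B-score inside 5 SD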
#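 Test system: Stable human MrgX1 HEK293 cell line | Schedule: Overnight plating before 1 h dye loading | Read-out basis: Baseline-normalised fluorescence change ratio, B-scored | Detection: Kinetic calcium dye fluorescence, Fluo-4 NW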
# RGS4 block: RGS4 inhibitors, primary screen, cell-based, HEK293 M3R inducible RGS4, calcium flux; Regulator of G-protein signaling 4 (Homo sapiens), P49798; Fluo-4 calcium flux; hits give high values; triggered by carbachol at its EC20; B-score at 10 µM; actives 0.45% (n = 310,000);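 active means B-score, a plate-corrected calcium signal, over three deviations above library mean, with baseline fluorescence within five deviations of library mean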;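 further: RGS4 expression induced by doxycycline in cells with stable M3 receptor; B-score is computed from the integrated fluorescence ratio over baseline after carbachol; higher B-score means a larger calcium signal and so more RGS4 inhibition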
# Target sequence (P49798 whole entry, looked up): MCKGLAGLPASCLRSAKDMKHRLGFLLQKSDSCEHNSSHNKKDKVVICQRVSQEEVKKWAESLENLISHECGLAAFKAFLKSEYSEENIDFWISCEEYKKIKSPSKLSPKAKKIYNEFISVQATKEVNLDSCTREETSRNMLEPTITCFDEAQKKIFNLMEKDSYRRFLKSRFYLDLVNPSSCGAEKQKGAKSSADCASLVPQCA
# MrgX1 ag confirm: MrgX1 receptor agonists, duplicate retest, confirmation, HEK293 cells, Fluo-4 calcium flux. shares compounds with MrgX1 ag. Fluo-4 calcium fluorescence, FDSS. actives 78% (n = 600). activation, % at 10 µM;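 active means calcium signal rise, corrected for plate position, at least 3 library SD high, with starting brightness within 5 such deviations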
# MrgX1 allo conf: MrgX1 positive allosteric modulators, duplicate retest, confirmation, HEK293 cells, Fluo-4 calcium flux; Fluo-4 calcium fluorescence, FDSS; AID 602413, 2012; actives 13% (n = 1,200); activation (ratio percentage), % at 10 µM; shares compounds with MrgX1 PAM;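 active means ratio at least 3 SD above the weak peptide control, stable starting fluorescence, no direct agonism earlier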;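 further: compound followed by low BAM8-22 agonist challenge near EC20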
# HEK293 Ca flux: nonspecific calcium signal in parental HEK293, confirmation, counter-screen for MrgX1 antagonist project, parental HEK293 cells, Fluo-4 calcium flux | actives 2% (n = 4,000) | fluorescence ratio F(max-min)/F0 at 10 µM | AID 624111, 2012 | shares compounds with MrgX1 antagonist | Fluo-4 calcium fluorescence, FDSS;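 active means duplicate-averaged calcium fluorescence ratio at least three times the standard deviation of buffer wells, a nonspecific response in parental cells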
# HEK293 Ca counter: calcium response in parental HEK293 cells, primary screen, counter-screen for MrgX1 allosteric activator project, cell-based, Fluo-4 calcium flux, duplicate | shares compounds with MrgX1 antagonist | Fluo-4 fluorescence ratio; hits give high values | fluorescence ratio F(max-min)/F0 at 10 µM | actives 0.4% (n = 4,000) | AID 624114, 2012;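 active means calcium fluorescence ratio, averaged over duplicates, at least 3 SD of the buffer-well ratio, meaning a nonspecific response in receptor-free cells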;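 further: untransfected parental HEK293 lacking MrgX1 used as counterscreen for MrgX1 allosteric activators; fluorescence change taken during the second addition on a kinetic imager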
# HEK293 Ca cntr2: calcium response in parental HEK293 cells, primary screen, counter-screen for MrgX1 agonist project, cell-based, Fluo-4 calcium flux, duplicate, agonist mode. fluorescence ratio F(max-min)/F0 at 10 µM. actives 8.7% (n = 4,000). shares compounds with MrgX1 antagonist. Fluo-4 calcium fluorescence (FDSS); hits give high values;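 active means calcium fluorescence ratio at least three times the spread of buffer wells, meaning a non-specific response in parental cells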
# Starred values were filed as active, the others as inactive; i = inactive; x = no result given. Compounds with a hit are over-represented: about 3.5% of the library has one in this group of screens.
SMILES,MrgX1 PAM,RGS4 act,MrgX1 antagonist,MrgX1 ag,RGS4 block,MrgX1 ag confirm,HEK293 Ca flux,HEK293 Ca counter,HEK293 Ca cntr2,others
COc1ccc2c(c1OC)C(=O)N(c1cccc(NC(C)=O)c1)C2,i,i,i,27*,i,119%*,i,i,i,
CCCC(=O)Nc1cccc(C(=O)Nc2ccccc2OCC)c1,i,i,i,i,i,x,x,x,x,
Cc1[nH][nH]c(=O)c1C(c1ccc(-c2ccc(F)cc2)o1)c1c(C)[nH][nH]c1=O,i,i,i,40*,i,216%*,i,i,46*,
Cc1ccc(-c2cc3ccccc3nc2N)cc1,i,i,i,43*,i,220%*,i,i,i,
O=S(=O)(c1ccccc1)c1nnn2c1nc(NC1CCN(Cc3ccccc3)CC1)c1ccccc12,i,i,i,60*,i,274%*,i,i,i,
COc1cc(/C=C2\C(=N)N3N=CSC3=NC2=O)ccc1OS(=O)(=O)c1ccccc1,i,i,i,73*,i,383%*,i,i,77*,
CCOc1ccc(OCCn2c(S(=O)(=O)O)nc3c(N)ncnc32)cc1,i,i,i,i,i,x,x,x,x,
Nc1c(C(=O)Nc2ccc(Br)cc2)sc2nc(-c3ccco3)ccc12,i,i,i,i,i,x,x,x,x,
CC1CCCCN1S(=O)(=O)c1ccc(C(=O)Nc2nnc(-c3ccccc3Cl)o2)cc1 (centres undefined),i,i,i,41*,i,323%*,i,i,63*,
Cc1ccc(S(=O)(=O)CC(O)COc2ccc(C#N)cc2)cc1 (centres undefined),i,i,i,i,i,x,x,x,x,
Nc1nc(C(c2ccccc2)c2ccccc2)cs1,8.7*,i,i,i,i,x,i,i,i,MrgX1 allo conf=i
COc1ccc(OC)c(NC(=O)c2cc(-c3cc(Cl)ccc3O)n[nH]2)c1,i,i,i,i,i,x,x,x,x,
COc1ccc(Nc2cc3n(c(=O)n2)CCc2cc(OC)c(OC)cc2-3)cc1,i,i,i,i,i,x,x,x,x,
CCOc1ccc(C(C)=O)cc1CSC(=N)N,i,i,i,30*,i,164%*,i,i,i,
Cc1occc1C(=O)NNC(=S)NC(=O)COc1ccc(Cl)cc1Cl,i,-9.1*,i,71*,i,193%*,i,i,i,
Nn1c(SCc2ccc(Br)cc2)nnc1-c1ccncc1,i,i,i,i,i,x,x,x,x,
CC1(C)C2CCC(C2)C1(C)NC(=O)CN1CCCC1 (centres undefined),i,i,i,i,i,x,x,x,x,
CCc1cccc(OCC(=O)Nc2ccccc2N2CCCC2)c1,19*,i,i,i,i,x,i,i,i,MrgX1 allo conf=i
CCOC(=O)c1ccc(N2C(=O)C3C(C2=O)C(C(=O)c2ccc(Cl)cc2)N2CCCC32)cc1 (centres undefined),i,i,i,43*,i,i,i,i,52*,
COc1cccc(CN2CCN(Cc3cc4ccccc4[nH]3)CC2CCO)c1 (centres undefined),i,i,i,123*,i,313%*,i,i,49*,
Cc1cc(C)c(S(=O)(=O)Nc2nnc(C3CCCCC3)s2)c(C)c1,i,i,i,i,i,x,x,x,x,
O=C(COC(=O)[C@@H]1CCCN1S(=O)(=O)c1ccc(Cl)cc1)NC12CC3CC(CC(C3)C1)C2,i,i,i,i,i,x,x,x,x,
CC(=O)NC(CC(=O)O)c1ccccc1 (centres undefined),i,i,i,i,i,x,x,x,x,
COc1ccc(Cl)cc1C(=O)Nc1ccc(CN2CCCCC2)cc1,i,i,i,i,i,x,x,x,x,
COc1ccc(C(=O)CSc2nnc(CNC(=O)c3ccccc3)n2C)cc1,i,i,i,i,i,x,x,x,x,
SMILES,MrgX1 PAM,RGS4 act,MrgX1 antagonist,MrgX1 ag,RGS4 block,MrgX1 ag confirm,HEK293 Ca flux,HEK293 Ca counter,HEK293 Ca cntr2,others
CCOC(=O)c1cc2c(ccn2C)n1Cc1ccc(C#N)cc1,i,i,i,27*,i,132%*,i,i,i,
O=C(N/N=C/c1cccc([N+](=O)[O-])c1O)C(O)(c1ccccc1)c1ccccc1,i,i,i,66*,i,116%*,i,i,i,
O=C(Nc1ccnn1C1CCN(Cc2cc3ccccc3[nH]2)CC1)C1CCOC1 (centres undefined),i,i,i,29*,i,339%*,i,i,73*,
COCCN(C(=O)CCl)C(C(=O)NC1CCCCC1)c1ccccc1C (centres undefined),i,i,i,i,i,x,x,x,x,
O=C(COc1ccccc1)NC(=S)Nc1ccc2c3c(cccc13)CC2,i,i,i,i,i,x,x,x,x,
CS(=O)(=O)Nc1ccc(S(=O)(=O)N2CCCC2)cc1,i,i,i,i,i,x,x,x,x,
COc1ccc(Cl)cc1NC(=O)CSc1nnc(Cc2ccc(C)cc2)c(=O)[nH]1,i,i,i,36*,i,160%*,i,i,i,
CC(C)N(C(=O)COc1ccc(Br)cc1Cl)C(C)C,21*,i,i,i,i,x,i,i,i,MrgX1 allo conf=6.4%*
Nc1nc2ccccc2n1CCOc1ccc(F)cc1,i,i,i,41*,i,134%*,i,i,i,
